# Compound activity from PubChem BioAssay.
# Lmaj promast = Leishmania major promastigote growth inhibition | inhibition, % at 10 µM | Leishmania major promastigotes, resazurin fluorescence viability | AID 1063 | 9% of 200,000 active; in the data active = inhibition above about 50%;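 note: promastigotes grown with compound for 44 hours at 28 °C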
# UPR XBP1 act = adaptive UPR (XBP1) activation; CHO-XBP1 luciferase reporter, IRE1-XBP1 UPR activation, luminescence; percent of tunicamycin response, DMSO as zero; activation, % at 20 µM; 0.33% of 330,000 active;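 active = versus positive control, 20 µM dose yields 30% or more activation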;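 note: 100% = tunicamycin at 10 µg/mL and 0% = DMSO only wells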
#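 Material – CHO cell line with stable XBP1 luciferase reporter · Buffer or medium – F12 plus 10% FBS · Compound – single point, 20 µM final compound, 1% DMSO · Schedule – 16-18 h cell attachment at 37 °C, then 6 h compound exposure · Signal – Steady-Glo luminescence read · Benchmarks – high control tunicamycin 10 µg/mL final, low control DMSO vehicle only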
# Dynein transport = blocks dynein driven cargo transport along microtubules. 0.47% of 220,000 active. z-score, hits read low. AID 1381. 3617.4 mouse cells, GR-EGFP nuclear translocation imaging; test concentration mostly 20 µM; stimulated with dexamethasone, 1 µM; hits give low values;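 active = plate z-score of nuclear minus cytoplasmic receptor signal below a set negative limit, without overly bright fluorescence or cell loss, cut at about -3.5 in these data, passing the limit was not always enough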;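 note: z-score of nuclear minus cytoplasmic ring GR-EGFP intensity difference per well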
#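 Buffer or medium: Induction medium lacking tetracycline, stripped serum | Also added: Dexamethasone agonist, 1.0 µM final, for 30 min | Timing: 48 h induction, 1 h compound, 30 min dex at 37 °C | Detection: Formaldehyde fixation, Hoechst nuclear stain, 10x automated fluorescence imaging | Measure: Nuclear versus cytoplasmic GR-EGFP signal, averaged per well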
# CHOP inh = inhibitors of CHOP induction in ER stress response; inhibition, % at 10 µM; 3.8% of 220,000 active; CHO-K1 CHOP-promoter luciferase, tunicamycin-induced, 15-18 h;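 active = compounds that reduced the stress-induced luciferase reporter signal by more than about 70% of percent inhibition, limit read from the data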;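 note: 0% = tunicamycin plus vehicle and 100% = wells without tunicamycin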
# T cruzi inh = T. cruzi replication inhibition | T. cruzi beta-gal in NIH3T3, luminescence, 90 h | 1.4% of 300,000 active | inhibition, % (no concentration beside the values);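 active = mean inhibition across valid replicates above about 55%, limit read from the data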;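 note: signal also drops with host cell toxicity which is not excluded here; 0% = plate median of DMSO wells and 100% = zero luminescence signal; higher percent means less beta-gal luminescence so fewer parasites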
#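 Material: NIH/3T3 host cells with β-galactosidase reporter T. cruzi; Input: 5,000 host fibroblasts per well; Medium: DMEM, 2% fetal bovine serum; Compound: 50 nL DMSO compound solution per well; Schedule: 3 h host attachment, then at least 90 h co-culture; Detection: luminescent β-galactosidase signal after 60 min lysis.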
# CHOP UPR activ = activators of apoptotic arm of unfolded protein response (CHOP). CHO-CHOP luciferase reporter, UPR activation, luminescence; percent of tunicamycin response over DMSO baseline. activation, % at 10 µM. 0.34% of 330,000 active. AID 449763;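 active = at 10 µM dose, activation of 40% or more, normalized to positive control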;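 note: 100% = tunicamycin at 10 µg/mL and 0% = DMSO alone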
#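 Test system: CHO-CHOP cells, stable luciferase reporter of PERK-eIF2a-CHOP signalling | Quantity: 500 CHO-CHOP cells per well | Buffer or medium: F12 plus 10% serum | Compound dosing: 10 µM single point, 0.5% DMSO | Schedule: 6 h compound treatment, 37 °C | Signal: Luciferase luminescence | Control set: Tunicamycin high control, DMSO low control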
# * hit, by the source's call; · = no result shown. The sample as a whole holds a higher share of hits than the screen did.
SMILES,Lmaj promast,UPR XBP1 act,Dynein transport,CHOP inh,T cruzi inh,CHOP UPR activ
CCCCCCC(=O)Nc1ccc(Cl)cn1,2,4,0.36,-10,14,4
CC1CC(C)CN(C(=O)/C=C/c2ccc([N+](=O)[O-])s2)C1 (configuration not stated),98*,·,-1.7,16,5,·
O=C(C1CCN(S(=O)(=O)c2ccccc2)CC1)N1CCN(Cc2ccc3c(c2)OCO3)CC1,·,-3,·,·,-1,3
CCC(=O)Nc1ccc(NC(=O)CSc2nnnn2-c2ccc3c(c2)OCCO3)cc1,-6,-6,-0.46,49,43,-3
CC(/C=C/c1ccc(N(C)C)cc1)=N/N=C1/NC(=O)CC(C(=O)Nc2ccc(Cl)cc2)S1 (configuration not stated),-2,-1,-0.3,71*,-7,1
Cc1ccc(NC(=S)Nc2ccc(Cl)c(Cl)c2)c(OC(F)F)c1,7,0,-1.5,82*,-13,3
O=C(Nc1ccnn1C1CCN(Cc2cccc(F)c2F)CC1)C1CCCC1,·,-6,·,·,1,3
C/C(Cc1ccccc1)=N\NC(=O)c1ccccn1,·,-2,·,·,-8,1
O=C(CN1CCCCCC1)Nc1ccc(Cl)cn1,·,-4,·,·,-4,0
COc1ccc(N2C(=O)CN(Cc3ccc(OC)c(OC)c3)C2=S)cc1,26,-2,3.7,-2,-5,1
CSCC(=O)N1CCCC(N2CCN(c3cccc(C(F)(F)F)c3)CC2)C1 (configuration not stated),·,-2,·,·,5,3
CCCC1=Nc2cc(C(=O)N3CCN(c4ccccn4)CC3)ccc2Sc2ccc(C)cc21,·,-2,·,·,48,-2
O=C(CSc1nnc(-c2cccnc2)n1-c1ccc(SC(F)F)cc1)N1CCCc2ccccc21,88*,1,0.15,31,23,1
COc1cccc(CNc2ncc(Br)cc2Br)c1O,-4,5,0.22,81*,-18,5
Cc1ccccc1Oc1cc(NC(=O)CCCn2nc(C)c([N+](=O)[O-])c2C)cc([N+](=O)[O-])c1,98*,5,-0.13,91*,37,2
Cn1c(/C=N/Nc2nc3ccccc3[nH]2)nc2ccccc21,101*,21,0.59,19,51,1
COc1cccc(C(=O)COC(=O)c2cccs2)c1,·,-8,·,·,-9,14
CCOc1ccc(NC(=S)NC(=O)c2c(Cl)c(C)nn2C)c([N+](=O)[O-])c1,-3,-3,-0.18,73*,6,2
CCOC(=O)C1(Cc2ccccc2)CCCN(Cc2ccncc2)C1 (configuration not stated),6,1,0.41,10,14,1
CCOC(=O)c1c(NC(=O)C2C3C=CC(C3)C2C(=O)O)sc2c1CCC(CC)C2 (configuration not stated),-6,-2,0.057,72*,-9,0
Cc1ccc(C(=O)NC(=S)Nc2ccc(-c3cc4ccccc4oc3=O)cc2)c(C)c1,-9,-8,·,95*,0,3
Cc1ccc2nc(COc3ccc(Cl)cc3)cc(=O)n2c1,1,10,1.2,-20,5,4
Cc1ccc(Cn2cccc(NC(=O)NC3CCCCC3)c2=O)cc1,86*,2,-1,51,2,2
O=C(CSc1nc2scc(-c3ccco3)c2c(=O)n1-c1ccccc1)NCC1CCCO1 (configuration not stated),-2,-1,-0.64,100*,2,4
C=CCNCCCCOc1c(Cl)cc(C)cc1Br,99*,1,0.16,-17,12,1
SMILES,Lmaj promast,UPR XBP1 act,Dynein transport,CHOP inh,T cruzi inh,CHOP UPR activ
C/C(=N\NC(=O)c1ccccc1F)c1ccc2c(c1)Nc1ccccc1S2,41,1,-0.5,29,39,4
Fc1cc(F)c(NC(=S)N2CCOCC2)c(F)c1,·,-5,·,·,8,0
CCOC(=O)c1c(-c2ccccc2)csc1NC(=S)NC,62*,3,0.25,93*,6,-2
O=C(N/N=C/C(Br)=C/c1ccccc1)c1n[nH]c2c1CCC2,98*,-2,-0.62,·,-24,17
CCCNC(=S)N1CCN(Cc2ccc3c(c2)OCO3)CC1,8,-2,0.28,-1,-1,0
CC1(C)CCCC2=C1CC1C(=O)N(N)C(=O)C1C2 (configuration not stated),·,-2,0.12,16,-18,1
CCN(CC)c1ccc2cc(-c3nnc(-c4ccccc4)o3)c(=O)oc2c1,1,-4,-4.5*,-13,-20,6
CCCn1c(SCc2ccccc2)nc2c1c(=O)[nH]c(=O)n2C,1,3,1.5,8,4,-1
Cc1cccc(C)c1NC(=O)Cn1c(=O)n(CCCC(=O)NC2CCN(Cc3ccccc3)CC2)c(=O)c2ccccc21,·,0,·,·,25,-1
CCOC(=O)C1=C(COc2ccc(F)cc2Cl)NC(=O)NC1c1cc(C)ccc1C (configuration not stated),1,6,0.52,61,-1,1
CCc1nc(SCC(=O)c2ccccc2)c2c(=O)n(C)c(=O)n(C)c2n1,·,4,-0.34,11,23,0
Cc1ccc(C(=O)O)cc1S(=O)(=O)Nc1ccccc1C(=O)NC1CC1,·,-1,·,·,·,0
O=C(CN1CCCCCCC1)N/N=C/c1ccc([N+](=O)[O-])o1,·,-5,·,·,58*,0
Cc1cc(SCC(=O)OCC(=O)NC(C)c2ccccc2)c(C)cc1Br (configuration not stated),51*,-2,-0.56,43,7,1
COC(=O)COc1coc(CN2CCN(c3cccc(Cl)c3)CC2)cc1=O,·,-2,·,·,-7,-2
CC1(C)C(=O)Nc2ccccc2N1C(=O)COC(=O)c1ccc(Cl)c(S(=O)(=O)NCc2ccccc2)c1,99*,0,-0.42,9,-8,-1
COc1ccc(C(=O)NC2CCCc3ccccc32)cc1OC1CCN(C(C)=O)CC1 (configuration not stated),·,-1,·,·,-7,0
Cn1c(NCc2ccco2)nc2c1c(=O)n(Cc1ccc(Cl)cc1Cl)c(=O)n2C,-5,-2,0.12,88*,-13,0
COc1cc(C2CC(=O)C3=C(C2)Nc2ncnn2C3c2cccs2)cc(OC)c1OC (configuration not stated),·,-4,-0.053,-27,11,-1
COc1ccccc1C(NC(=O)CC(C)C)c1c(O)ccc2ccccc12 (configuration not stated),·,-7,·,·,7,0
C=CCn1c(SCc2cc(C(C)=O)ccc2OCC)nc2ccccc2c1=O,97*,2,-0.41,-1,7,1
